NSD2 inh = blocks human histone methyltransferase NSD2. O96028. NSD2 peptide methylation, AlphaScreen, 120 min. inhibition, % at 12.5 µM. hit rate 0.54% among 310,000. AID 743445; in the data active = inhibition above about 50%
LEDGF integ inh = blocks HIV-1 LEDGF/p75-dependent DNA integration; TR-FRET IN-LEDGF/p75 DNA integration, Eu/Cy5; inhibition, % at 3.7 µM; hit rate 0.64% among 370,000; AID 743269;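 active = inhibition above the screen-wide mean plus 3 SD, cut at about 13% in these data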;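 note: signal is the Cy5 over europium emission ratio at 671 and 618 nm; 0% = plate median of compound wells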
CASP6 VEID inh = blocks human caspase-6 cleavage activity | P55212 | purified caspase-6, Z-VEID-R110 cleavage fluorescence | inhibition, % at 12.5 µM | hit rate 0.53% among 350,000 | AID 686996;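 active = mean inhibition across replicates at least about 35%, with every replicate also reaching that limit, limit read from the data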;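 note: 0% = median of neutral control wells and 100% = no fluorescence left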
Target sequence (P55212 24-179 limits assumed): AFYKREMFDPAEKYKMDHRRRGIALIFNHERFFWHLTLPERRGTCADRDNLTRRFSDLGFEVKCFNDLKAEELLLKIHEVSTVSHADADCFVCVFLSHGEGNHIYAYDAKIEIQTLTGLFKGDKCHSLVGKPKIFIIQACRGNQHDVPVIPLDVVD
Target sequence (P55212 194-293 limits assumed): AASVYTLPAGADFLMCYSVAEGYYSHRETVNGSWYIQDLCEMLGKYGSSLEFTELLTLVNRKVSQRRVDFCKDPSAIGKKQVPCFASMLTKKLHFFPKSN
UHRF1 binding = UHRF1 methyl-DNA binding inhibition; Q96T88; UHRF1 binding to methylated oligo, TR-FRET; inhibition, % at 4.4 µM; hit rate 0.75% among 370,000; AID 687016; in the data active = inhibition above about 21%;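 note: UHRF1 SRA domain binding a hemimethylated CpG hairpin DNA probe; 0% = median of test compound wells and 100% = reference inhibitor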
MBD2 inh = inhibitors of human MBD2 binding to methylated oligonucleotide; Q9UBB5; TR-FRET; inhibition, % at 4.4 µM; hit rate 0.31% among 370,000; in the data active = inhibition above about 13%
TDP2 inh = TDP2 (human) inhibition, absorbance primary screen | O95551 | recombinant TDP2, T5PNP hydrolysis, p-nitrophenol absorbance 415 nm | inhibition, % at 12.8 µM | hit rate 0.34% among 370,000 | AID 720702;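 active = inhibition above the mean of all tested compounds plus 3 SD, set per campaign, cut at about 25% in these data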;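 note: 0% = DMSO with enzyme and 100% = buffer with substrate but no TDP2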
Target sequence (O95551 whole entry, looked up): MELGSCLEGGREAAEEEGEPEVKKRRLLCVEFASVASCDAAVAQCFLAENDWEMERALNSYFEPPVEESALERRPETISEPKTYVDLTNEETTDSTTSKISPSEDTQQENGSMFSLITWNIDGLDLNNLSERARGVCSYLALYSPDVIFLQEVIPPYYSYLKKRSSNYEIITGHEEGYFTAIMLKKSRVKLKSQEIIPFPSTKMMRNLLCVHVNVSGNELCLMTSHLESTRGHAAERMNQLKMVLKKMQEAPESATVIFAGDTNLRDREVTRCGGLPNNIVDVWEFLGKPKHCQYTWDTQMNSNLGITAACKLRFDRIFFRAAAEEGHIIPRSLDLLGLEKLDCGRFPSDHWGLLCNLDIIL
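Evaluation: % inhibition relative to enzyme-containing and enzyme-free wells. Material: recombinant human TDP2. Benchmarks: enzyme-free and DMSO wells. Timing: enzyme reaction with compound for 2 h at 37 °C. Compound dosing: 12.8 µM only. Measured by: p-Nitrophenol epi absorbance. Reagent: T5PNP substrate at 5 mM, a TopII-DNA adduct mimic. Replication: single well per compound.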
Alpha artifact = counter-screen for NSD2 inhibitors: AlphaScreen artifacts; shares compounds with NSD2 inh; AlphaScreen artifact counterscreen, preloaded methylated H4 peptide; AC35, µM (series often up to 10 µM), inactives show at the top dose activity change, negative = signal loss; hit rate 9.4% among 1,500; call rule not given here
Starred values were filed as active, the others as inactive; nt = not tested or not shown. This is a sample that favours compounds with a hit; in the whole collection about 1.8% have one here.

SMILES	NSD2 inh	LEDGF integ inh	CASP6 VEID inh	UHRF1 binding	MBD2 inh	TDP2 inh	Alpha artifact
Cc1ccc(N/C=C(\[N+](=O)[O-])S(=O)(=O)c2ccccc2)cc1	0.2	-0.3	1.2	2.3	3.2	-0.3	nt
CCCN(CCC)CCCNC(=O)c1cn(CC)c2ccc(S(=O)(=O)N3CCc4ccccc4C3)cc2c1=O	50.4*	-5.1	-3.3	5.6	8.8	-12.2	2.0%
COc1ccc(C=C2SC(=S)N(CCCC(=O)Nc3ccc(C(=O)O)c(O)c3)C2=O)cc1OC	nt	1.0	26.5	-3.4	-5.2	-9.3	nt
Cc1cccc(C(=O)NCc2nnc(SCC(=O)Nc3nnc(C)s3)n2C)c1	89.9*	0.6	-2.0	0.5	-5.4	4.6	-1.7%
O=C(c1coc(=O)c(Br)c1)N1CCC(C(O)(c2ccccc2)c2ccccc2)CC1	36.9	-1.0	-0.5	1.5	-3.8	2.6	nt
O=C1CCN(Cc2ccccc2)N1	85.9*	3.3	1.1	4.2	1.9	-28.0	0.6%
O=C(C1CCCC1)N1CC(=O)N2[C@H](CO)[C@H](c3ccc(-c4cccnc4)cc3)[C@H]2C1	nt	nt	2.5	nt	nt	nt	nt
COC(=O)CCCC(=O)NC1CC(C)(C)Cc2c1cnn2-c1ccc(C)cc1 (stereo not drawn)	54.5*	1.4	-1.2	0.8	8.4	-9.8	-0.5%
C[C@H](CO)N1C[C@H](C)[C@@H](CN(C)C(=O)Nc2ccc(F)cc2)OCCCC[C@H](C)Oc2ccc(N(C)C)cc2C1=O	nt	nt	-0.5	nt	nt	nt	nt
CCOP(=O)(O)c1ccccc1OCCOc1ccccc1P(=O)(O)OCC	-0.9	-3.4	nt	4.4	-0.8	4.9	nt
O=C(C[C@@H]1C[C@H]2c3cc(NC(=O)Nc4ccccc4F)ccc3O[C@H]2[C@H](CO)O1)NCc1cc(F)ccc1F	nt	nt	0.7	nt	nt	nt	nt
COc1ccc(C(=O)C(OC(=O)c2ccc(C)c(NC(C)=O)c2)c2ccccc2)cc1 (stereo not drawn)	50.3*	-1.8	nt	-0.2	-2.8	-15.1	-4.6%
O=C(O)c1ccc2cccnc2c1O	60.7*	5.5	3.5	-1.4	-0.9	13.9	-4.7%
COc1ccc(C)cc1NC(=O)CCNC(=O)Cn1cnc2ccccc2c1=O	90.1*	1.9	-1.1	1.6	-0.2	-13.8	-0.7%
COC(=O)[C@H](C)NC(=O)c1cc2c(cn1)[nH]c1ccccc12	-0.5	-1.1	-3.5	-0.5	3.8	4.6	nt
COc1cc(/C=C2\SC(N)=NC2=O)cc(Cl)c1O	67.7*	-11.2	1.1	-9.5	-9.4	-9.4	-3.8%
CO[C@@H]1CN(C)C(=O)c2cc(NS(=O)(=O)c3cn(C)cn3)ccc2OC[C@H](C)N(Cc2cccc(F)c2)C[C@@H]1C	nt	nt	-0.6	nt	nt	nt	nt
C=CCn1c(SCc2ccc3c(c2)OCO3)nc2scc(-c3ccco3)c2c1=O	116.7*	0.0	nt	-0.2	-2.8	-12.6	-3.1%
O=C(C[C@H]1C=C[C@H](NC(=O)NC2CCCCC2)[C@@H](CO)O1)NCc1ccccc1	nt	nt	26.8	nt	nt	nt	nt
N#C/C(C(N)=O)=c1/ccc2c(c1)N1C3=C(CCCC3)CC3CCCCC31N=2 (stereo not drawn)	50.3*	-0.8	nt	-5.1	-10.8	-10.9	5.45µM*
COc1cccc(CN(C)C(=O)c2cc(COc3c(F)cccc3F)on2)c1	99.1*	6.2	3.1	1.4	-0.3	-10.2	3.2%
C[C@H](CO)N1C[C@H](C)[C@H](CN(C)Cc2ccncc2)Oc2c(NS(=O)(=O)c3cccs3)cccc2C1=O	nt	nt	-3.0	nt	nt	nt	nt
Cn1cnc(S(=O)(=O)N2C[C@H](O)COC[C@@H]3O[C@H](CC(=O)N4CCN(c5ccccc5)CC4)CC[C@H]32)c1	nt	nt	-1.9	nt	nt	nt	nt
Cn1c(SCC(=O)NCc2ccc(F)cc2)nc2ccccc21	-0.2	-3.6	nt	0.2	-0.5	8.0	nt
CS(=O)(=O)c1ccc2c(c1)sc1nc(=O)c(/C=C3/C=CC(=O)C(O)=C3)c(N)n12	118.6*	11.1	29.2	2.5	2.8	0.0	7.09µM*
SMILES	NSD2 inh	LEDGF integ inh	CASP6 VEID inh	UHRF1 binding	MBD2 inh	TDP2 inh	Alpha artifact
Cc1cc(F)c(F)c(C(=O)N2C(C)CCCC2C)c1Cl (stereo not drawn)	58.5*	2.1	-3.0	-0.8	-2.2	-3.1	1.5%
COC(=O)N/N=C1/C/C(=N\NC(=O)OC)c2ccccc21	96.9*	32.5*	91.2*	-8.2	-10.3	50.1*	-5.3%
COc1ccc(NC(=O)Nc2ccc3c(c2)C(=O)N([C@H](C)CO)C[C@H](C)[C@@H](CN(C)S(=O)(=O)c2ccc(C)cc2)OCCCC[C@@H](C)O3)cc1	nt	nt	-3.2	nt	nt	nt	nt
O=C(COC(=O)c1cc(S(=O)(=O)N2CCOCC2)ccc1F)c1ccc[nH]1	69.3*	-3.5	nt	-1.8	6.6	2.5	-4.2%
CC1CCCC(NC(=O)COC(=O)c2c[nH]c(=O)[nH]c2=O)C1C (stereo not drawn)	77.8*	0.2	nt	3.8	2.5	-2.4	-6.5%
O=c1c2ccccc2nnn1CSc1nc2ccccc2c(=O)n1CCCO	51.6*	-8.6	-5.5	2.6	0.7	-8.7	0.8%
c1cc(-c2ccoc2)n2ccnc2c1	104.5*	11.3	28.7	6.4	-4.7	1.3	-1.1%
COc1ccc(S(N)(=O)=O)cc1C(=O)N1CCCC1	-1.3	5.6	nt	-4.0	3.1	4.5	nt
CC(C)CC#Cc1ccc2c(c1)O[C@H](CN(C)C(=O)c1cnccn1)[C@H](C)CN([C@H](C)CO)S2(=O)=O	nt	nt	4.6	nt	nt	nt	nt
Cc1cc(C)n(CC(O)COc2c(C)cccc2C)n1 (stereo not drawn)	55.1*	-2.3	-0.6	1.4	-1.3	-7.2	3.9%
CC(C)Cn1c(N)c(C(=O)COC(=O)c2ccc([N+](=O)[O-])o2)c(=O)n(C)c1=O	99.4*	-4.2	5.5	-3.0	3.5	-7.5	-4.1%
CSc1nsc(SCC(=O)Nc2ccc(C(C)=O)cc2)n1	nt	0.4	nt	-0.1	1.3	-0.7	nt
O=C(C[C@@H]1C[C@H]2c3cc(NC(=O)c4ccc5c(c4)OCO5)ccc3O[C@H]2[C@H](CO)O1)NCc1cccnc1	nt	nt	2.5	nt	nt	nt	nt
CC(=O)c1c(C)[nH]c(C(=O)CSc2nnc(-c3ccco3)n2Cc2ccccc2)c1C	58.1*	-0.4	nt	-1.8	-4.1	5.3	-0.6%
C[C@H](CO)N1C[C@H](C)[C@H](CN(C)S(C)(=O)=O)Oc2ccc(NC(=O)Cc3ccccc3)cc2CC1=O	nt	nt	0.0	nt	nt	nt	nt
Cc1ccc(-n2nc3c(=O)n(CC(=O)NCc4ccccc4)nc(C)c3c2C)cc1	79.7*	2.1	-0.3	2.0	1.2	-4.5	-1.2%
COc1ccc(OCCOC(=O)Nc2ccccc2)cc1	0.0	0.1	nt	1.3	-4.5	0.1	nt
CO[C@H]1CN(C)C(=O)c2cc(NS(=O)(=O)c3ccccc3Cl)ccc2OC[C@H](C)NC[C@H]1C	nt	nt	2.1	nt	nt	nt	nt
O=C([C@@H]1[C@@H](CO)[C@@H]2Cn3c(cccc3=O)[C@@H]2N1CC1CCCCC1)N1CCOCC1	nt	nt	1.6	nt	nt	nt	nt
COc1ccc(C2SCCN2S(=O)(=O)c2ccc(NC(C)=O)cc2)cc1 (stereo not drawn)	-5.8	-0.6	nt	4.3	4.6	-17.5	nt
Cc1ccccc1C(=O)NC(=S)NC1CCSC1=O (stereo not drawn)	-1.9	-3.6	nt	-1.9	-1.7	8.2	nt
